DNMT1 inh – human DNMT1 methyltransferase inhibitors, primary screen, biochemical, molecular beacon, fluorescence, HinP1I cleavage, uHTS | DNA (cytosine-5)-methyltransferase 1 (Homo sapiens), P26358 | inhibition (reported as % activation of signal), % at 10 µM | hit rate 0.83% among 360,000 | AID 588458, 2011; in the data active means inhibition above about 50%
SUMO1-SIM PPI – modulators of SUMO1 protein-protein interactions, primary screen, biochemical, uHTS | Small ubiquitin-related modifier 1 (Homo sapiens), P63165 | SUMO1 binding to a labelled peptide, TR-FRET, 1 h | inhibition, % at 20 µM | hit rate 0.33% among 360,000 | AID 602429, 2012; in the data active means inhibition above about 37%
Target sequence (P63165 whole entry, looked up): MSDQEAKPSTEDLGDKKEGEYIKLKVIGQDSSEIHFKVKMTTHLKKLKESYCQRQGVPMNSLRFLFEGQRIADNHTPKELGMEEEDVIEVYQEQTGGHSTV
LMPTP inh – LMPTP phosphatase inhibitors, primary screen, biochemical, fluorescence intensity, uHTS | Low molecular weight phosphotyrosine protein phosphatase (Homo sapiens), P24666 | recombinant LMPTP-A, OMFP fluorogenic substrate | inhibition, % at 20 µM | hit rate 0.22% among 360,000 | AID 651560, 2012;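 active means compounds that cut the enzyme signal by at least half of the control window in the single-dose screen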;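 further: plate controls were DMSO wells with enzyme plus substrate for no effect and substrate without enzyme for full effect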
Target sequence (P24666 whole entry, looked up): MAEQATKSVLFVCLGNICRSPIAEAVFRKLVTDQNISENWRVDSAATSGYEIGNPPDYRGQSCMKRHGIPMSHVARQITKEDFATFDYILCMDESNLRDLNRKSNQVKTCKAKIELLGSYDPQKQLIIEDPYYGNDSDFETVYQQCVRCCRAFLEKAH
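Material: LMPTP-A; amount: 0.625 nM enzyme; doses: single 20 µM dose; times: reaction 50 min, room temperature, dark; technique: fluorescence intensity of OMFP turnover product; benchmarks: no-enzyme and uninhibited controls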
STEP block – STEP phosphatase inhibitors, primary screen, biochemical, fluorescence intensity, uHTS | recombinant STEP, OMFP fluorogenic substrate | Tyrosine-protein phosphatase non-receptor type 5 (Homo sapiens), P54829 | hit rate 0.25% among 360,000 | inhibition, % at 20 µM | AID 588621, 2011;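 active means inhibition at 20 µM, scaled per plate between control wells, above about 37%, limit read from the data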;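 further: 0% = DMSO with enzyme and substrate and 100% = substrate only without enzyme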
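Also added – OMFP at 25 µM · Test system – STEP tyrosine phosphatase · Technique – FITC-channel fluorescence of OMFP product · Schedule – 20 min at room temperature, dark · Evaluation – control-normalized % inhibition with plate pattern correction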
Scp1 inh – Scp-1 phosphatase inhibitors, primary screen, biochemical, colorimetric, uHTS; Carboxy-terminal domain RNA polymerase II polypeptide A small phosphatase 1 (Homo …; Recombinant Scp1, phosphopeptide, malachite green phosphate absorbance; inhibition, % at 20 µM; hit rate 0.88% among 340,000;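 active means inhibition above about 50% at 20 µM, limit read from the data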;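 further: plate controls were DMSO wells with enzyme for no effect and wells lacking enzyme for full effect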
Target sequence (Q9GZU7 76-261 limits assumed): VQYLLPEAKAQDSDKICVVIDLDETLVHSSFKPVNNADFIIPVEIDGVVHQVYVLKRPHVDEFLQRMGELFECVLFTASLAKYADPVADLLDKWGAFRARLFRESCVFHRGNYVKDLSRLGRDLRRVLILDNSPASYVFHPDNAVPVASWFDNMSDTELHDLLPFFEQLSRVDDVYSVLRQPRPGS
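Test system – truncated SCP-1 phosphatase (76-261aa) · Reagent – Phosphorylated 17-residue peptide substrate · Incubation – 45 min room-temperature reaction, 5 min colour, 30 min stabiliser · Detection – colorimetric phosphate reagent with accelerator and stabiliser, absorbance at 630 nm · Measure – % inhibition at 20 µM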
NadD block – inhibitors of S. aureus NadD, primary screen, biochemical, colorimetric, uHTS | Nicotinate-nucleotide adenylyltransferase NadD (Staphylococcus aureus N315) | inhibition, % at 20 µM | AID 602399, 2012 | purified NadD enzyme, colorimetric absorbance read-out | hit rate 0.78% among 360,000; in the data active means inhibition above about 26%
DNMT1 interf DR – spectral interference with molecular beacon fluorescence, dose response, artefact control for DNMT1 inhibitor project, biochemical, fluorescent molecular beacon; shares compounds with DNMT1 inh; spectral interference counter-screen; IC50, µM; 200 tested, under 10 active; call rule not given here
DNMT1 confirm – DNMT1 methyltransferase inhibitor retest, confirmation, biochemical, molecular beacon, fluorescence, single concentration | shares compounds with DNMT1 inh | DNMT1 molecular beacon HinP1I cleavage | inhibition, % at 10 µM | hit rate 8% among 2,300 | AID 602385, 2012;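 active means average inhibition of at least 30% in the single-concentration confirmation test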
DNMT1 interf – shows spectral interference in the DNMT1 beacon assay; shares compounds with DNMT1 inh; DNMT1 molecular beacon spectral interference counterscreen, fluorescence 485/520; activation (fluorescence interference), % at 10 µM; hit rate 1% among 2,300;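 active means activation of at least 30% at 10 µM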;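 further: DNMT1 catalytic domain with a HinP1I cleavage step and a FAM/dabcyl DNA beacon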
Starred values were filed as active, the others as inactive; / = no result given. Compounds with a hit are over-represented: about 2.4% of the library has one in this group of screens.

SMILES | DNMT1 inh | SUMO1-SIM PPI | LMPTP inh | STEP block | Scp1 inh | NadD block | DNMT1 confirm | DNMT1 interf | others
COc1ccc2cc3c(N)nn(C(=O)Cc4ccc(Cl)cc4)c3nc2c1 | 69* | 3 | 1 | 1 | -3 | 21 | 0 | 1
COc1ccccc1C(C)NCC(=O)NC(=O)NCc1ccco1 (stereo unspecified) | 7 | 1 | 2 | 2 | 0 | 5 | / | /
COc1ccc(NC(=O)CN(C)C(=O)c2cc3c(s2)CCCCC3)cc1 | -1 | 6 | 0 | -1 | -5 | -2 | / | /
COc1cc2c(=O)[nH]c3cc([N+](=O)[O-])ccc3c2cc1[N+](=O)[O-] | 76* | 99* | 38 | 3 | / | 15 | -3 | -5
N#Cc1c2ccc(OCC(=O)NCc3ccco3)cc2n2ccccc12 | 62* | 7 | 1 | 6 | 15 | 8 | 1 | 0
CCCCCNC(=O)c1cccc(S(=O)(=O)N2CC3(C)CC2CC(C)(C)C3)c1 (stereo unspecified) | 0 | 9 | 4 | 2 | -12 | -3 | / | /
Cc1ccc(NC(=O)c2nc[nH]c2C(=O)NCCCCCNC(=O)OC(C)(C)C)cc1 | -2 | 6 | 1 | -8 | -11 | 9 | / | /
O=C(N/N=C/c1ccccc1)c1ccc(CN2C(=O)c3cccc4cccc2c34)cc1 | 53* | -6 | 4 | 10 | 40 | 15 | 0 | 2
CCOC(=O)C1=C(C)N(CCO)C(=O)NC1c1cccc(O)c1 (stereo unspecified) | 2 | 0 | 0 | 1 | -11 | -1 | / | /
O=C(O)c1cccc(NC(=S)N/N=C/c2cccc(O)c2)c1 | 2 | 11 | -1 | 0 | 1 | 0 | / | /
Cc1cccc(C)c1-n1nnnc1C(c1ccnc2ccccc12)N(CCC#N)Cc1ccccc1 (stereo unspecified) | / | 5 | 1 | / | / | 8 | / | /
CSCCC(N=C(NS(=O)(=O)c1ccc(C)cc1)c1ccccc1)C(=O)O (stereo unspecified) | 1 | -1 | -1 | -1 | -11 | -6 | / | /
COC(=O)c1ccccc1NC(=O)c1cc(-c2cccs2)on1 | 56* | 0 | 5 | 2 | 0 | -1 | 3 | -3
CCN(CC)c1ccc(S(=O)(=O)N2CCOCC2)cc1NC(=O)COC(=O)C1=COCCO1 | 1 | 0 | 0 | -1 | -5 | -1 | / | /
CS(=O)(=O)Nc1ccc(C(=O)NC2CCCC2)cc1 | 80* | -1 | -1 | 0 | -21 | -4 | 1 | 3
O=C(O)CCc1ccc(-c2ccc(Br)cc2)n1Cc1ccco1 | 73* | 7 | 2 | 2 | 2 | 8 | 10 | 2
O=c1cc(-c2ccco2)oc2c1ccc1ccccc12 | 65* | 10 | 7 | 2 | 16 | 0 | 1 | 0
Cc1cc2cc(C)c3nnc(SCC(=O)Nc4ccc(S(=O)(=O)N5CCCCC5)cc4)n3c2cc1C | 56* | 2 | 0 | -2 | -1 | 14 | 2 | 0

Source: PubChem (Sanford-Burnham Center for Chemical Genomics)
